Measured values taken from paper PMC11378026 (RSC Advances, 2024).
In brackets after ≈: the same amount, converted by molar mass. Like-named read-outs stand apart in the source and are kept apart here.

Columns and labels:
[1] = test system: breast epithelial (MCF10A) cell line; assay: MTT cytotoxicity assay on MCF10A cells; assay type: cell-based; conditions: Homo sapiens, MCF-10A, read-out: IC50 (μg mL^−1) ± SD against MCF-10A
Method in brief: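 Mycoplasma-free MCF-10A cells, run in triplicate, were exposed to increasing doses of test compound, with 5-fluorouracil as positive control. MTT was added for 4 h, formazan was dissolved in DMSO, and absorbance was read at 570 and 630 nm. Viability = (A − A0)/(ANC − A0), using mean absorbances of treated, blank and cells-only wells. IC50 was derived from viability.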

[2] = test system: breast cancer (MCF-7) cell line; assay: MTT cytotoxicity assay on MCF-7 cells; assay type: cell-based, human
[3] = test system: breast cancer cells; conditions: cited from earlier work

What does the source list for `O=c1[nH]cc(F)c(=O)[nH]1` [5-FU, 5-fluorouracil, reference compound]?
IC50 [1]: 41 ± 1.89 mg/L (≈ 315 µM); IC50 ([2]; Homo sapiens, MCF7, read-out: IC50 (μg mL^−1) ± SD against MCF-7): 28.3 ± 1.89 mg/L (≈ 218 µM); Selectivity index (SI) ([2]; cancer MCF-7 cells over healthy MCF10A cells): 1.45

With `N.N.O=C([O-])C1(C(=O)[O-])CCC1.[Pt+2]` [Carboplatin] as the compound, how does the IC50 ([3]; ref S2) read?
Its IC50 is 73.5 µM.

For `N.N.[Cl][Pt][Cl]` [Cisplatin], which IC50 ([3]; ref S1) is on record?
The IC50 was 12.2 µM.

With `O=C1[O][Pt]2([NH][C@@H]3CCCC[C@H]3[NH]2)[O]C1=O` [Oxaliplatin] as the compound, how does the IC50 ([3]; ref S2) read?
Its IC50 is 21.9 µM.
